ChEMBL document CHEMBL2150936, “Anticancer activity of small amphipathic β²,²-amino acid derivatives” (Eur J Med Chem, 2012)
Activity calls are given as the source filed them. No cut-off for these calls is given here.

Key:
HCT-116 = assay: Cytotoxicity against human HCT116 cells after 4 hrs by MTT assay; type: functional, cell-based; conditions: HCT-116, 4 h
SW-620 = assay: Cytotoxicity against human SW620 cells after 4 hrs by MTT assay; type: functional, cell-based; conditions: SW-620, 4 h
Ramos [1] = assay: Selectivity index, ratio of EC50 for human RBC to IC50 for human Ramos cells; type: functional
Procedure, shortened: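 Ramos IC50 came from a 4 h MTT assay: cells at 4 × 10^5 cells/ml in serum-free RPMI-1640, compounds added at once, 37 °C, 2 h MTT, read at 590 nm. RBC EC50 came from hemoglobin release at 405 nm: 1% v/v washed human erythrocytes in PBS, 1 h at 37 °C, Triton X-100 reference. SI = RBC EC50 / Ramos IC50.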

T47D = assay: Cytotoxicity against human T47D cells after 4 hrs by MTT assay; type: functional, cell-based
K562 = assay: Cytotoxicity against human K562 cells after 4 hrs by MTT assay; type: functional, cell-based; conditions: K562, 4 h
SNB-75 = assay: Cytotoxicity against human SNB75 cells after 4 hrs by MTT assay; type: functional, cell-based; conditions: SNB-75, 4 h
PC-3 = assay: Cytotoxicity against human PC3 cells after 4 hrs by MTT assay; type: functional, cell-based; conditions: PC-3, 4 h
CCRF-CEM = assay: Cytotoxicity against human CCRF-CEM cells after 4 hrs by MTT assay; type: functional, cell-based
HCC 2998 = assay: Cytotoxicity against human HCC2998 cells after 4 hrs by MTT assay; type: functional, cell-based; conditions: HCC 2998, 4 h
M14 = assay: Cytotoxicity against human M14 cells after 4 hrs by MTT assay; type: functional, cell-based; conditions: M14, 4 h
UACC-257 = assay: Cytotoxicity against human UACC257 cells after 4 hrs by MTT assay; type: functional, cell-based; conditions: UACC-257, 4 h
SF-295 = assay: Cytotoxicity against human SF295 cells after 4 hrs by MTT assay; type: functional, cell-based; conditions: SF-295, 4 h
MRC5 = assay: Cytotoxicity against human MRC5 cells after 4 hrs by MTT assay; type: cell-based; conditions: MRC5, 4 h
Procedure, shortened: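 MRC-5 embryonic lung fibroblast monolayers in MEM with 10% FBS were seeded at 1 × 10^5 cells/ml, grown overnight, then medium was replaced with compound solution. Exposure was 4 h at 37 °C, 5% CO2, then MTT for 2 h. Formazan was dissolved in acidic isopropanol (0.04 N HCl) and absorbance read at 590 nm. Background-corrected viability was taken relative to medium-only control, with Triton X-100 as positive control.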

A549 = assay: Cytotoxicity against human A549 cells after 4 hrs by MTT assay; type: functional, cell-based; conditions: A549, 4 h
NCI-H322M = assay: Cytotoxicity against human NCI-H322M cells after 4 hrs by MTT assay; type: functional, cell-based
SF-268 = assay: Cytotoxicity against human SF268 cells after 4 hrs by MTT assay; type: functional, cell-based; conditions: SF-268, 4 h
Hs-578T = assay: Cytotoxicity against human Hs578T cells after 4 hrs by MTT assay; type: functional, cell-based
UO-31 = assay: Cytotoxicity against human UO31 cells after 4 hrs by MTT assay; type: functional, cell-based; conditions: UO-31, 4 h
SNB-19 = assay: Cytotoxicity against human SNB19 cells after 4 hrs by MTT assay; type: functional, cell-based; conditions: SNB-19, 4 h
Ramos [2] = assay: Induction of apoptosis in human Ramos cells assessed as disruption of mitochondrial potential after 1 hr by TMRE based flow cytometry; type: functional, cell-based
[3] = Cytotoxicity against human […] cells after 4 hrs by MTT assay; type: functional, cell-based
MDA-MB-435 = assay: Cytotoxicity against human MDA-MB-435 cells after 4 hrs by MTT assay; type: functional, cell-based; conditions: MDA-MB-435, 4 h
EKVX = assay: Cytotoxicity against human EKVX cells after 4 hrs by MTT assay; type: functional, cell-based
A498 = assay: Cytotoxicity against human A498 cells after 4 hrs by MTT assay; type: functional, cell-based; conditions: A498, 4 h
OVCAR-3 = assay: Cytotoxicity against human OVCAR3 cells after 4 hrs by MTT assay; type: functional, cell-based; conditions: OVCAR-3, 4 h
Malme-3M = assay: Cytotoxicity against human MALME-3M cells after 4 hrs by MTT assay; type: functional, cell-based
RXF 393 = assay: Cytotoxicity against human RXF393 cells after 4 hrs by MTT assay; type: functional, cell-based; conditions: RXF 393, 4 h
HOP-92 = assay: Cytotoxicity against human HOP92 cells after 4 hrs by MTT assay; type: functional, cell-based; conditions: HOP-92, 4 h
SF-539 = assay: Cytotoxicity against human SF539 cells after 4 hrs by MTT assay; type: functional, cell-based; conditions: SF-539, 4 h
SK-MEL-28 = assay: Cytotoxicity against human SK-MEL-28 cells after 4 hrs by MTT assay; type: functional, cell-based; conditions: SK-MEL-28, 4 h
HL-60 = assay: Cytotoxicity against human HL60 cells after 4 hrs by MTT assay; type: functional, cell-based; conditions: HL-60, 4 h
HCT-15 = assay: Cytotoxicity against human HCT15 cells after 4 hrs by MTT assay; type: functional, cell-based; conditions: HCT-15, 4 h
CAKI-1 = assay: Cytotoxicity against human CAKI-1 cells after 4 hrs by MTT assay; type: functional, cell-based; conditions: CAKI-1, 4 h
[4] = read-out: LC50 (the source's name)

NCCNC(=O)C(CN)(Cc1ccc2ccccc2c1)Cc1ccc2ccccc2c1
IC50 (HCT-116): 0.65 µM | TGI (HCT-116): 1.74 µM | CC50 (HCT-116; [4]): 4.37 µM | IC50 (SW-620): 0.35 µM | TGI (SW-620): 0.83 µM | CC50 (SW-620; [4]): 3.39 µM | Selectivity Index (Ramos [1]): 112 | IC50 (T47D): 3.8 µM | TGI (T47D): 3.39 µM | CC50 (T47D; [4]): 7.59 µM | IC50 (K562): 0.32 µM | TGI (K562): 0.62 µM | IC50 (SNB-75): 2.75 µM | TGI (SNB-75): 2.69 µM | CC50 (SNB-75; [4]): 5.25 µM | IC50 (PC-3): 3.09 µM | TGI (PC-3): 3.31 µM | CC50 (PC-3; [4]): 6.61 µM | IC50 (CCRF-CEM): 2.24 µM | TGI (CCRF-CEM): 3.39 µM | CC50 (CCRF-CEM; [4]): 9.12 µM | IC50 (HCC 2998): 0.59 µM | TGI (HCC 2998): 1.26 µM | CC50 (HCC 2998; [4]): 3.98 µM | IC50 (M14): 3.16 µM | TGI (M14): 3.24 µM | CC50 (M14; [4]): 6.03 µM | IC50 (UACC-257): 3.39 µM | TGI (UACC-257): 3.39 µM | CC50 (UACC-257; [4]): 5.89 µM | IC50 (SF-295): 2.51 µM | TGI (SF-295): 2.69 µM | CC50 (SF-295; [4]): 5.75 µM | EC50 (MRC5): 22 µM | IC50 (A549): 2.51 µM | TGI (A549): 2.88 µM | CC50 (A549; [4]): 5.75 µM | IC50 (NCI-H322M): 3.09 µM | TGI (NCI-H322M): 2.88 µM | CC50 (NCI-H322M; [4]): 5.89 µM | IC50 (SF-268): 2.82 µM | TGI (SF-268): 3.02 µM | CC50 (SF-268; [4]): 6.03 µM | IC50 (Hs-578T): 3.63 µM | TGI (Hs-578T): 3.47 µM | CC50 (Hs-578T; [4]): 7.94 µM | IC50 (UO-31): 2.95 µM | TGI (UO-31): 2.95 µM | CC50 (UO-31; [4]): 6.03 µM | IC50 (SNB-19): 2.95 µM | TGI (SNB-19): 3.02 µM | CC50 (SNB-19; [4]): 5.62 µM | Activity (Ramos [2]): Active | IC50 [3]: 3.63 µM | TGI [3]: 4.57 µM | IC50 (MDA-MB-435): 1.02 µM | TGI (MDA-MB-435): 2 µM | CC50 (MDA-MB-435; [4]): 5.62 µM | IC50 (EKVX): 2.69 µM | TGI (EKVX): 2.88 µM | CC50 (EKVX; [4]): 6.17 µM | IC50 (A498): 2.82 µM | TGI (A498): 2.34 µM | CC50 (A498; [4]): 5.01 µM | IC50 (OVCAR-3): 2.82 µM | TGI (OVCAR-3): 2.88 µM | CC50 (OVCAR-3; [4]): 5.62 µM | IC50 (Malme-3M): 3.89 µM | TGI (Malme-3M): 3.8 µM | CC50 (Malme-3M; [4]): 7.24 µM | IC50 (RXF 393): 2.69 µM | TGI (RXF 393): 2.69 µM | CC50 (RXF 393; [4]): 5.5 µM | IC50 (HOP-92): 3.72 µM | TGI (HOP-92): 3.47 µM | CC50 (HOP-92; [4]): 7.24 µM | IC50 (SF-539): 2.69 µM | TGI (SF-539): 2.88 µM | CC50 (SF-539; [4]): 5.62 µM | IC50 (SK-MEL-28): 3.47 µM | TGI (SK-MEL-28): 3.47 µM | CC50 (SK-MEL-28; [4]): 5.89 µM | IC50 (HL-60): 0.48 µM | TGI (HL-60): 1.38 µM | IC50 (HCT-15): 0.79 µM | TGI (HCT-15): 1.91 µM | CC50 (HCT-15; [4]): 5.01 µM | IC50 (CAKI-1): 2.75 µM | TGI (CAKI-1): 3.02 µM | CC50 (CAKI-1; [4]): 6.17 µM
